# High-throughput results as filed in PubChem.
# T cruzi repl = T. cruzi replication inhibition | T. cruzi beta-gal in NIH3T3, luminescence, 90 h | inhibition, % (no concentration beside the values) | AID 1885 | 1.4% of 300,000 active;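 active = mean inhibition across valid replicates above about 55%, limit read from the data; inconclusive = mean below that limit but half or more replicates reach it; inactive = mean below it, under half of replicates reach it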;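 also: signal also drops with host cell toxicity which is not excluded here; 0% = plate median of DMSO wells and 100% = zero luminescence signal; higher percent means less beta-gal luminescence so fewer parasites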
#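 Test system: β-gal T. cruzi (Tulahuen C4) inside NIH/3T3 cells / Quantity: 5,000 cells/well / Measured by: luminescence from GalScreen with 0.05% NP40, read after 60 min / Medium: DMEM plus 2% FBS / Measure: parasite load inhibition, % / Reagent: Tulahuen C4 trypomastigotes, 5000/well / Schedule: co-culture of at least 90 h after 3 h attachment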
# AI-2 QS mod = modulators of Vibrio harveyi AI-2 quorum sensing system. 0.4% of 300,000 active. Vibrio harveyi JMH597 AI-2 luminescence/OD600 ratio, 9 h; hits give low values; strain lacks LuxN and CqsS sensors; 0 = neutral-control median. activity change, % at 7.5 µM. AID 2094; in the data active = activity change below about -75%, passing the limit was not always enough; inconclusive = no clear call, values can overlap the other calls;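 also: luminescence divided by OD600 gain over 9 h not by final OD600 alone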
# PP1 inh = PP1-alpha (human) inhibition in PP5 counter-screen; P62136; inhibition, % at 6.7 µM; AID 2235; 0.9% of 320,000 active; purified PP1alpha, OMFP fluorescence;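 active = inhibition above the mean inhibition of all tested compounds plus 3 SD, computed separately for each screening campaign, cut at about 15% in these data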
# UBC13 polyUb = human UBC13 polyubiquitination inhibition. 0.47% of 330,000 active. inhibition, % at 20 µM. AID 485273. UBC13 polyubiquitin chain formation, TR-FRET. P61088; in the data active = inhibition above about 45%, passing the limit was not always enough; inconclusive = no clear call, values can overlap the other calls
# Target sequence (P61088 whole entry, looked up): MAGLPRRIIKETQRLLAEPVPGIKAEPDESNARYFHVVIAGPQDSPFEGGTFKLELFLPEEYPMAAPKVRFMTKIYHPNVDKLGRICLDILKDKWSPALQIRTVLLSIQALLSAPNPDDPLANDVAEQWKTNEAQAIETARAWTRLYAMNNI
# p-CIP stab down = lowers stability of the mouse p/CIP coactivator protein; Q05BA5; decrease of EGFP signal, % at 10 µM; F442A p/CIP-EGFP cells, EGFP fluorescence, 16 h; 0.01% of 290,000 active;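 active = EGFP signal decrease of at least 30% at 10 µM or well 3 SD below plate mean, unless failing retest; inactive = the rest, including hits failing retest or dose response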
# The depositor's hits bear a star; u = inconclusive; x = no result shown. Hits are enriched below; roughly 2.8% of the tested compounds scored in any of these assays.
SMILES,T cruzi repl,AI-2 QS mod,PP1 inh,UBC13 polyUb,p-CIP stab down
CCCCNc1nc(N(C)c2ccccc2)nc(-n2ccnc2)n1,61*,34,13,4,3
CC1=C(C(=O)OC2CCCCC2)C(c2cccnc2)n2nnnc2N1 (stereo unspecified),59*,18,1,-2,-18
COc1ccc(C(CCN)c2ccc3c(c2)OCO3)cc1 (stereo unspecified),60*,8,5,6,-13
COc1cc([N+](=O)[O-])cc(/C=C2/SC(=S)N(Cc3ccccc3)C2=O)c1O,11,6,15*,x,-93
CNC(=O)c1ccsc1NC(=O)c1ccc(S(=O)(=O)N2CCCc3ccccc32)cc1,57*,3,6,4,-18
COc1cccc(C(=O)NNC(=O)C(=O)Nc2ccc(OC)cc2OC)c1,-4,1,6,-12,-9
CCC(CC)c1nnc(NC(=O)c2ccc(S(=O)(=O)N3CCc4ccccc4C3)cc2)s1,9,27,-2,-2,-1
Cc1ccc(OCCOCCN2CCCC2)c(Br)c1,57*,2,-1,-3,-12
O=C(Cc1ccccc1Cl)Nc1cccnc1,-23,14,-2,-2,16
Cc1nc2c(C(=O)NCc3ccco3)cnn2c(C)c1Cc1ccc(F)cc1Cl,74*,5,4,12,-6
C/C(N)=C(/C#N)C(=O)CSc1nc2cc(Cl)ccc2c(=O)n1Cc1ccco1,59*,16,6,4,9
O=C(COc1coc(CN2CCN(c3ccc(F)cc3)CC2)cc1=O)NCC1CCCO1 (stereo unspecified),-9,19,-5,-5,x
COc1cc2oc3ccc(C#Cc4ccccn4)cc3c(=O)c2cc1OC,59*,16,-2,13,x
O=C(NC1CCCCCC1)c1ccc[nH]c1=S,58*,7,1,-7,3
COc1ccc(/C=N\NC(=O)c2ccc(F)cc2)cc1COc1cc(F)ccc1[N+](=O)[O-],27,12,x,-11,-7
C/C(=N\NC(=O)c1cc(Cl)ccc1O)c1ccc(Br)s1,-18,0,1,16,6
c1ccc(Nc2nc(NCC3CCCO3)c3ccccc3n2)cc1 (stereo unspecified),93*,14,0,41,4
NC(=O)Nc1ccc(C(=O)OCC(=O)NC2CCCCC2)cc1,-4,43,-2,2,4
CC(=O)Nc1ccc(S(=O)(=O)NCC2CCCO2)cc1 (stereo unspecified),x,-3,-1,0,x
COc1ccc(C(=O)C2CCCN(Cc3cc(C)c(O)c(C)c3)C2)c(OC)c1 (stereo unspecified),27,9,-1,-1,-11
COc1cccc(C(=O)Nc2cccc(NC(=O)c3ccccc3Cl)c2)c1,-5,-3,4,4,-9
Cc1cc(OCCCn2ccnc2)cc(C)c1Cl,59*,19,0,8,-5
O=C(CNc1ccccc1)N/N=C/c1ccc([N+](=O)[O-])o1,64*,u,-3,-11,-14
N#C/C(=C\C=C\c1ccccc1)C(=O)Nc1ccccc1,8,30,0,-8,-3
Cc1cc(C)c2nc(NNC(=O)c3cc(-c4cccs4)nc4ccccc34)sc2c1,46,22,6,-83,-5
SMILES,T cruzi repl,AI-2 QS mod,PP1 inh,UBC13 polyUb,p-CIP stab down
CCC(=O)Nc1nc2ccccc2n1Cc1ccc(Cl)cc1,62*,3,1,17,-7
CCOC(=O)C1=C(COC(=O)CCC(=O)c2ccc(C)cc2)NC(=O)NC1C (stereo unspecified),x,x,-2,-10,x
Cc1cc(OCC(=O)c2cccc(C(F)(F)F)c2)n2cnnc2n1,1,15,-1,4,-12
O=C(c1ccc(CSc2nc3ccncc3[nH]2)cc1)N1CCN(c2cccc(Cl)c2)CC1,55*,36,2,6,-2
Cc1ccc(OCCNC(=O)c2cc(C3CC3)nc3c2cnn3C(C)C)cc1,x,x,2,11,x
Cc1ccc(C(=O)Nc2ccc(C(=O)N3CCCCC3)cc2)o1,-7,-39,-2,-3,-14
CCOC(=O)C1CCN(C(=S)Nc2cc(OC)c(OC)cc2C(=O)OC)CC1,49,1,-1,-5,-20
Cc1cc(/C=C2/NC(=O)N(Cc3ccccc3F)C2=O)c(C)n1C(C)C,57*,19,0,2,-21
